Measurements: ChEMBL document CHEMBL4665690, “Proversilins A-E, Drimane-Type Sesquiterpenoids from the Endophytic Aspergillus versicolor” (J Nat Prod, 2020)

Legend:
Format in all cases: functional, cell-based
HL-60 = assay: Cytotoxicity against human HL-60 cells assessed as reduction in cell viability after 48 hrs by MTT assay; details: HL-60, 48 h
In short: (§1)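 Cells exposed 48 h to compounds at 0.0625 to 40 μM, with cisplatin and paclitaxel as positive controls. Survival read by MTT, absorbance at 570 nm. Data are means of three replicates. IC50 derived from a standard dose–response curve fit.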

MCF7 = assay: Cytotoxicity against human MCF7 cells assessed as reduction in cell viability after 48 hrs by MTT assay; details: MCF7, 48 h; in short: as §1
NCM460 = assay: Cytotoxicity against human NCM460 cells assessed as reduction in cell viability after 48 hrs by MTT assay; details: NCM460, 48 h; in short: as §1
SW480 = assay: Cytotoxicity against human SW480 cells assessed as reduction in cell viability after 48 hrs by MTT assay; details: SW480, 48 h; in short: as §1
A549 = assay: Cytotoxicity against human A549 cells assessed as reduction in cell viability after 48 hrs by MTT assay; details: A549, 48 h; in short: as §1
SMMC-7721 = assay: Cytotoxicity against human SMMC-7721 cells assessed as reduction in cell viability after 48 hrs by MTT assay; details: SMMC-7721, 48 h; in short: as §1

## C[C@]1(CO)CCC[C@]2(C)C3=C(CC[C@@H]12)C(=O)OC3
HL-60
  IC50: > 40 µM
MCF7
  IC50: > 40 µM
NCM460
  IC50: > 40 µM
SW480
  IC50: > 40 µM
A549
  IC50: > 40 µM
SMMC-7721
  IC50: > 40 µM

## CC(=O)N[C@H](CC(=O)O[C@@H]1CC(C)(C)[C@@H]2CCC3=C(COC3=O)[C@@]2(C)C1)c1ccccc1
HL-60
  IC50: 7.3 µM
MCF7
  IC50: 11.8 µM
NCM460
  IC50: > 40 µM
SW480
  IC50: 12.4 µM
A549
  IC50: 15 µM
SMMC-7721
  IC50: 12.6 µM

## CC(=O)N[C@H](CC(=O)OC[C@@]1(C)CCC[C@]2(C)C3=C(CC[C@@H]12)C(=O)OC3)c1ccccc1
HL-60
  IC50: > 40 µM
MCF7
  IC50: > 40 µM
NCM460
  IC50: > 40 µM
SW480
  IC50: > 40 µM
A549
  IC50: > 40 µM
SMMC-7721
  IC50: > 40 µM

## CC(=O)N[C@H](CC(=O)O[C@@H]1C[C@](C)(CO)[C@@H]2CCC3=C(COC3=O)[C@@]2(C)C1)c1ccccc1
HL-60
  IC50: > 40 µM
MCF7
  IC50: > 40 µM
NCM460
  IC50: > 40 µM
SW480
  IC50: > 40 µM
A549
  IC50: > 40 µM
SMMC-7721
  IC50: > 40 µM

## CC(=O)N[C@H](CC(=O)O[C@@H]1C[C@](C)(C=O)[C@@H]2CCC3=C(COC3=O)[C@@]2(C)C1)c1ccccc1
HL-60
  IC50: 9.9 µM
MCF7
  IC50: 18.3 µM
NCM460
  IC50: > 40 µM
SW480
  IC50: 16.4 µM
A549
  IC50: 28.4 µM
SMMC-7721
  IC50: 19.4 µM

## CC(=O)O[C@H]1C(=O)[C@@]2(C)[C@H]([C@H](OC(=O)c3ccccc3)[C@]3(O)C[C@H](OC(=O)[C@H](O)[C@@H](NC(=O)c4ccccc4)c4ccccc4)C(C)=C1C3(C)C)[C@]1(OC(C)=O)CO[C@@H]1C[C@@H]2O [PACLITAXEL]
HL-60
  IC50: < 0.008 µM
MCF7
  IC50: < 0.008 µM
NCM460
  IC50: < 0.008 µM
SW480
  IC50: < 0.008 µM
A549
  IC50: < 0.008 µM
SMMC-7721
  IC50: < 0.008 µM
